Hits are enriched below; roughly 1.8% of the tested compounds scored in any of these assays.
STEP block – STEP (human) phosphatase inhibition; AID 588621; inhibition, % at 20 µM; 360,000 tested, 0.25% active; P54829; recombinant STEP, OMFP fluorogenic substrate, fluorescence;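 active = inhibition at 20 µM, scaled per plate between control wells, above about 37%, limit read from the data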;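 note: 0% = DMSO with enzyme and substrate and 100% = substrate only without enzyme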
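System: STEP phosphatase, cell-free reaction; Buffer or medium: Bis-Tris pH 6.0 buffer with DTT, detergent; Incubation: 20 min at room temperature, dark; Measured by: fluorescence, 480/540 nm.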
Scp-1 inhibitor – inhibitors of human Scp-1 phosphatase; Q9GZU7; Recombinant Scp1, phosphopeptide, malachite green phosphate absorbance; inhibition, % at 20 µM; 340,000 tested, 0.88% active; AID 493091;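 active = inhibition above about 50% at 20 µM, limit read from the data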;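 note: plate controls were DMSO wells with enzyme for no effect and wells lacking enzyme for full effect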
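Test system: SCP-1 phosphatase catalytic domain, residues 76-261; measured by: colorimetric phosphate reagent with accelerator and stabiliser, absorbance at 630 nm; timing: enzyme reaction 45 min at room temperature, colour 5 min, stabilisation 30 min; also added: Phosphorylated 17-residue peptide substrate; compound dosing: one concentration, 20 µM, with 1.0% DMSO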
DNMT1 block – blocks human DNA methyltransferase DNMT1; DNMT1 molecular beacon, Hinp1I cleavage, fluorescence; inhibition (reported as % activation of signal), % at 10 µM; 360,000 tested, 0.83% active; AID 588458; in the data active = inhibition above about 50%
Target sequence (P26358 504-1616 limits assumed): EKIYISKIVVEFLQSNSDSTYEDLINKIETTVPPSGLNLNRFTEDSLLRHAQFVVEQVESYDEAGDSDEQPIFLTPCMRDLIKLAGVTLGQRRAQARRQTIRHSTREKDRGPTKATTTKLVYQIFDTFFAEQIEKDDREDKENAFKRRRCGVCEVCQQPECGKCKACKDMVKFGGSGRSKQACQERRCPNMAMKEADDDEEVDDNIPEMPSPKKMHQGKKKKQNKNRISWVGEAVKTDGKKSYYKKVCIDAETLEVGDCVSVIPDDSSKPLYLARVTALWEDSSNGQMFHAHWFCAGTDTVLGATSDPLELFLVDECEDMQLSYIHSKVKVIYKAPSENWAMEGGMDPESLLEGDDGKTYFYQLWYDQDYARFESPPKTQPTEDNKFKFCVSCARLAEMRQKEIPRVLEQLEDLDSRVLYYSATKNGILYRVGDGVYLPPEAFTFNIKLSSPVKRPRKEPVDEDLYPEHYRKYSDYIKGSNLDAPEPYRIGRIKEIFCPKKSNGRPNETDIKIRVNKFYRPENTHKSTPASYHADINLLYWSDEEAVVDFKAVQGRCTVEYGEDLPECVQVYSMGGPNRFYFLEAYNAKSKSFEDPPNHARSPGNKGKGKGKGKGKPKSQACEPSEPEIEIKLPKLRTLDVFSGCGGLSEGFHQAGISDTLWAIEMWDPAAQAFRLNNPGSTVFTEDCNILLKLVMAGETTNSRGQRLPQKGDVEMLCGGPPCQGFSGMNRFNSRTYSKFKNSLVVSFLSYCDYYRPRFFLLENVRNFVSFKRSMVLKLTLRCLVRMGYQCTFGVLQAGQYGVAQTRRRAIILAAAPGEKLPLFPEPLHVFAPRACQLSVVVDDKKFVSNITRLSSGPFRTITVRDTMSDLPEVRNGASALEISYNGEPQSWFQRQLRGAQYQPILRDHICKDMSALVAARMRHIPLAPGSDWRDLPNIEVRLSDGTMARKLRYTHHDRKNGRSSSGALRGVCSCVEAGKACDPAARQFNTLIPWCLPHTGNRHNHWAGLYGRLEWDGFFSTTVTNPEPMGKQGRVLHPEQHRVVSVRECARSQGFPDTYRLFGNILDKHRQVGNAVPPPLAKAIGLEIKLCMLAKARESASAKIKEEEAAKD
SUMO1 PPI mod – alters human SUMO1 binding to SIM partners; SUMO1 binding to a labelled peptide, TR-FRET, 1 h; 360,000 tested, 0.33% active; inhibition, % at 20 µM; P63165; in the data active = inhibition above about 37%
LMPTP block – blocks human LMPTP phosphatase; recombinant LMPTP-A, OMFP fluorogenic substrate, fluorescence intensity; inhibition, % at 20 µM; 360,000 tested, 0.22% active; AID 651560;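 active = compounds that cut the enzyme signal by at least half of the control window in the single-dose screen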;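 note: plate controls were DMSO wells with enzyme plus substrate for no effect and substrate without enzyme for full effect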
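Test system: LMPTP-A phosphatase enzyme; input: 0.625 nM LMPTP-A final; reagent: OMFP substrate, 400 µM final; compound dosing: 20 µM single dose, 3% DMSO; incubation: 50 min dark incubation at room temperature; measured by: endpoint fluorescence intensity from OMFP dephosphorylation; measure: % inhibition relative to no-enzyme and uninhibited control wells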
DNMT1 confirm – DNMT1 inhibition confirmation, single concentration | shares compounds with DNMT1 block | DNMT1 molecular beacon HinP1I cleavage, fluorescence | inhibition, % at 10 µM | 2,300 tested, 8% active;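 active = average inhibition of at least 30% in the single-concentration confirmation test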
DNMT1 interf – beacon fluorescence artifact counter-screen; DNMT1 molecular beacon spectral interference counterscreen, fluorescence 485/520; 2,300 tested, 1% active; shares compounds with DNMT1 block; activation (fluorescence interference), % at 10 µM;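 active = activation of at least 30% at 10 µM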;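 note: DNMT1 catalytic domain with a HinP1I cleavage step and a FAM/dabcyl DNA beacon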
* marks the source's active call; other numbers are inactive results; . = not tested or not shown.

SMILES	STEP block	Scp-1 inhibitor	DNMT1 block	SUMO1 PPI mod	LMPTP block	DNMT1 confirm	DNMT1 interf
CCOC(=O)c1c(NC(C)=O)sc2c(OCC(O)CN(CC)CC)c(Br)ccc12 (configuration not stated)	2	7	76*	1	4	7	2
O=c1nc2onnc2c(C=NO)[nH]1	-2	-8	1	-35	-4	.	.
Cc1cc(C(=O)N/N=C/c2ccco2)n[nH]1	-1	-1	1	-6	0	.	.
NS(=O)(=O)c1ccc(N=Nc2ccc(O)c3ncccc23)cc1	1	-8	-10	-37	25	.	.
Cc1sc2nc(SCC(=O)N(C)Cc3ccccc3)n(-c3ccccc3)c(=O)c2c1C	5	-11	70*	-2	5	-1	-5
O=C(COc1ncnc2ccccc12)c1ccc(Cl)cc1	-1	4	-3	-2	-1	.	.
CCN(CC)S(=O)(=O)c1cccc(C(=O)N[C@H](C(=O)NC2=NCCS2)C(C)C)c1	-4	-10	66*	0	-2	-1	2
COc1ccc(NC(=O)c2ccccc2NC(=O)COc2ccccc2)cc1	0	-2	55*	3	0	2	-4
O=C(COC(=O)c1ccc[n+]([O-])c1)Nc1ccccc1OC(F)F	-2	-5	2	-2	-1	.	.
O=C(NCSc1ccnc(SCNC(=O)c2ccc(F)cc2)n1)c1ccc(F)cc1	6	38	52*	2	0	3	-6
O=C1CC(c2ccco2)CC(O)=C1C=NCC1CCNCC1 (configuration not stated)	0	-5	67*	49*	0	1	5
CC1CCc2c(sc(NC(=O)C3c4ccccc4Oc4ccccc43)c2C(N)=O)C1 (configuration not stated)	3	-4	-10	-2	1	.	.
CCCCn1c(=NC(C)=O)c(C#N)cc2c(=O)n3cccc(C)c3nc21	9	11	64*	-4	9	0	2
COc1ccc(C2CC(c3cccc([N+](=O)[O-])c3)=NN2/C(C)=C/C(C)=O)cc1 (configuration not stated)	-1	.	57*	-16	2	1	0
Cc1cc(C(=O)C(C)Cl)c(C)n1Cc1ccco1 (configuration not stated)	0	0	65*	2	2	1	-1
COCCNC(=O)c1ccc(-c2cn[nH]c2)c2ccoc12	-3	.	68*	5	-3	0	1
CC1(c2nnnn2C2CCCCC2)CCC(=O)N1Cc1ccc2c(c1)OCO2 (configuration not stated)	.	.	.	3	0	.	.
COc1ccc(-n2sc3ccccc3c2=O)cc1	-2	.	-2	2	-2	.	.
O=C(OCCc1cc2ccccc2c(=O)o1)c1ccc2c(c1)OCO2	1	-4	71*	8	17	1	1
Cc1ccc(C(=O)Nc2cccc(C(F)(F)F)c2)cc1NC(=O)c1ccno1	-3	-4	-4	3	0	.	.
c1ccc(-c2nccc(-c3ccc(-n4cnc5ccccc54)cc3)n2)cc1	5	0	82*	-5	9	1	-7
Cn1c(SCC(=O)NCc2ccco2)nnc1-c1ccccc1	1	-3	1	4	0	.	.
COc1cc(NS(=O)(=O)c2ccc(NC(=S)NC(C)=O)cc2)nc(OC)n1	2	13	54*	11	-2	2	2
CNc1ncnc2c1ncn2[C@H]1CN(Cc2ccc(Cl)cc2)C[C@@H](CO)O1	0	.	-1	0	0	.	.
COc1ccc(/C=N/n2c(C)nc3c([nH]c4ccccc43)c2=O)cc1CN1CCCC(C)(C)C1	10	-4	54*	-3	1	4	3
SMILES	STEP block	Scp-1 inhibitor	DNMT1 block	SUMO1 PPI mod	LMPTP block	DNMT1 confirm	DNMT1 interf
Cc1ccc(/C=N/n2c(-c3cccnc3)n[nH]c2=S)s1	0	6	2	-4	0	.	.
C=C(C)C1(O)OC(=O)C=C1OC (configuration not stated)	-3	4	53*	-2	0	5	4
CC(=O)NN1C(=O)/C(=C/c2ccc(Br)o2)SC1=S	20	30	88*	24	1	13	5
O=C(O)c1cc(O)c2c(c1)C(=O)c1cc(O)cc(O)c1C2=O	9	64*	81*	20	4	16	-2
Brc1ccc(C2=Nn3c(nnc3-c3cccnc3)SC2)s1	36	4	62*	-8	38	0	-5
COc1ccc2[nH]cc(CCNC(=O)Cc3c(F)cccc3Cl)c2c1	2	-8	72*	4	1	3	8
Clc1cccc(Cc2c(-c3ccco3)nc3ccc(Br)cn23)c1	0	.	68*	5	13	19	2
COc1ccccc1Cc1c(-c2ccc(C)cc2)nc2cc(C)c(Br)c(C)n12	.	.	.	0	1	.	.
CN[C@H](C)C(=O)NC[C@H]1O[C@@H](n2cnc3c(N)ncnc32)[C@H](O)[C@@H]1O	-2	4	0	0	-3	.	.
N=C1/C(=C/c2cccn2Cc2ccc(Cl)cc2)C(=O)N=C2SC=CN12	-5	6	11	-2	3	.	.
CC(C)[C@@H]1Cc2[nH][nH]c(=O)c2[C@H](C(C)C)O1	.	.	.	6	-2	.	.
CC1(C)C2CC[C@]3(C)C(CC=C4[C@@H]5C[C@@](C)(CO)[C@@H](O)C[C@]5(C(=O)O)CC[C@]43C)[C@@]2(C)CC[C@@H]1O (some centres not stated)	-1	10	-2	0	1	.	.
COc1cc([N+](=O)[O-])ccc1-c1ccc(/C=C2\C(=O)ON=C2c2ccccc2)o1	4	3	80*	64*	3	18	-6
Cc1ccc(/C=N/Nc2nnc(Cl)c3ccccc23)cc1	-2	2	-3	-9	-1	.	.
O=C(O)/C=C\c1cc2c(cc1[N+](=O)[O-])OCO2	2	-5	4	-12	5	.	.
CC(C)N(C(=O)[C@H]1C[C@H](CC(=O)NCC23CC4CC(CC(C4)C2)C3)C(=O)N2CCc3c([nH]c4cc(CCC(=O)N(C)C)ccc34)[C@]12C)C(C)C	-1	12	-13	0	-1	.	.
NC1=NC(=O)C(=Cc2ccccc2)S1	2	2	-5	-26	0	.	.

High-throughput results deposited in PubChem BioAssay by Sanford-Burnham Center for Chemical Genomics.
